System: HEK-293T
Experiment: Multiplex assay against HEK293T
Assay type: toxicity, cell-based
Conditions: human
Procedure, shortened: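 On a CQ1 microscope at 37°C and 5% CO2, live cells were imaged after compound addition. They had been stained at seeding with Hoechst33342, BioTracker Green Microtubule Cytoskeleton Dye, MitoTracker Red and Annexin V Alexa Fluor 680. CellPathfinder machine-learning gating assigned cells to Hoechst high-intensity objects or normal cells, normal cells to healthy, pyknosed or fragmented nuclei, and pyknosed cells to mitotic or apoptotic. Tubulin, mitochondrial-mass and membrane-permeability phenotypes are per cents of healthy-nucleus cells.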

[1] = 12 h, 1 µM, compound concentration 1 uM, replicate 1
[2] = 12 h, 1 µM, compound concentration 1 uM, replicate 2
[3] = 12 h, 10 µM, compound concentration 10 uM, replicate 1
[4] = 12 h, 10 µM, compound concentration 10 uM, replicate 2
[5] = 24 h, 1 µM, compound concentration 1 uM, replicate 1
[6] = 24 h, 1 µM, compound concentration 1 uM, replicate 2
[7] = 24 h, 10 µM, compound concentration 10 uM, replicate 1
[8] = 24 h, 10 µM, compound concentration 10 uM, replicate 2
[9] = 48 h, 1 µM, compound concentration 1 uM, replicate 1
[10] = 48 h, 1 µM, compound concentration 1 uM, replicate 2
[11] = 48 h, 10 µM, compound concentration 10 uM, replicate 1
[12] = 48 h, 10 µM, compound concentration 10 uM, replicate 2

Compound: COC[C@@H](c1ccc(C(F)(F)F)cc1)N1CCN(C2(C)CCN(C(=O)c3c(C)ncnc3C)CC2)C[C@@H]1C.O=C(O)/C=C\C(=O)O [VICRIVIROC MALEATE]
- Population Apoptotic (%) [1]: 46%
- Population Fragmented Nuclei (%) [1]: 7%
- Population Healthy Nuclei (%) [1]: 80%
- Population Hoechst High Intensity Objects (%) [1]: 9%
- Population Membrane Permeable-Phenotype (%) [1]: 0%
- Population Mitochondria Different-Phenotype (%) [1]: 47%
- Population Mitotic Cells (%) [1]: 53%
- Population Normal (%) [1]: 90%
- Population Pyknosed Nuclei (%) [1]: 12%
- Population Tubulin-Different-Phenotype (%) [1]: 27%
- Total Cell Count [1]: 406
- Population Apoptotic (%) [2]: 45%
- Population Hoechst High Intensity Objects (%) [2]: 5%
- Population Mitochondria Different-Phenotype (%) [2]: 51%
- Population Mitotic Cells (%) [2]: 54%
- Population Normal (%) [2]: 94%
- Population Pyknosed Nuclei (%) [2]: 11%
- Population Tubulin-Different-Phenotype (%) [2]: 17%
- Total Cell Count [2]: 387
- Population Apoptotic (%) [3]: 44%
- Population Fragmented Nuclei (%) [3]: 6%
- Population Healthy Nuclei (%) [3]: 75%
- Population Hoechst High Intensity Objects (%) [3]: 8%
- Population Membrane Permeable-Phenotype (%) [3]: 0%
- Population Mitochondria Different-Phenotype (%) [3]: 63%
- Population Mitotic Cells (%) [3]: 55%
- Population Normal (%) [3]: 91%
- Population Pyknosed Nuclei (%) [3]: 18%
- Population Tubulin-Different-Phenotype (%) [3]: 57%
- Total Cell Count [3]: 315
- Population Apoptotic (%) [4]: 62%
- Population Fragmented Nuclei (%) [4]: 5%
- Population Healthy Nuclei (%) [4]: 72%
- Population Hoechst High Intensity Objects (%) [4]: 16%
- Population Mitochondria Different-Phenotype (%) [4]: 78%
- Population Mitotic Cells (%) [4]: 37%
- Population Normal (%) [4]: 83%
- Population Pyknosed Nuclei (%) [4]: 21%
- Population Tubulin-Different-Phenotype (%) [4]: 51%
- Total Cell Count [4]: 265
- Population Apoptotic (%) [5]: 30%
- Population Fragmented Nuclei (%) [5]: 9%
- Population Healthy Nuclei (%) [5]: 79%
- Population Hoechst High Intensity Objects (%) [5]: 6%
- Population Membrane Permeable-Phenotype (%) [5]: 0%
- Population Mitochondria Different-Phenotype (%) [5]: 24%
- Population Mitotic Cells (%) [5]: 69%
- Population Normal (%) [5]: 93%
- Population Pyknosed Nuclei (%) [5]: 10%
- Population Tubulin-Different-Phenotype (%) [5]: 21%
- Total Cell Count [5]: 564
- Population Apoptotic (%) [6]: 31%
- Population Healthy Nuclei (%) [6]: 82%
- Population Hoechst High Intensity Objects (%) [6]: 5%
- Population Membrane Permeable-Phenotype (%) [6]: 1%
- Population Mitotic Cells (%) [6]: 68%
- Population Normal (%) [6]: 94%
- Population Pyknosed Nuclei (%) [6]: 8%
- Population Tubulin-Different-Phenotype (%) [6]: 11%
- Total Cell Count [6]: 515
- Population Apoptotic (%) [7]: 34%
- Population Fragmented Nuclei (%) [7]: 6%
- Population Healthy Nuclei (%) [7]: 80%
- Population Hoechst High Intensity Objects (%) [7]: 6%
- Population Membrane Permeable-Phenotype (%) [7]: 0%
- Population Mitochondria Different-Phenotype (%) [7]: 53%
- Population Mitotic Cells (%) [7]: 66%
- Population Normal (%) [7]: 93%
- Population Pyknosed Nuclei (%) [7]: 13%
- Population Tubulin-Different-Phenotype (%) [7]: 49%
- Total Cell Count [7]: 406
- Population Apoptotic (%) [8]: 60%
- Population Fragmented Nuclei (%) [8]: 10%
- Population Healthy Nuclei (%) [8]: 77%
- Population Hoechst High Intensity Objects (%) [8]: 16%
- Population Mitochondria Different-Phenotype (%) [8]: 70%
- Population Mitotic Cells (%) [8]: 39%
- Population Normal (%) [8]: 83%
- Population Pyknosed Nuclei (%) [8]: 12%
- Population Tubulin-Different-Phenotype (%) [8]: 39%
- Total Cell Count [8]: 310
- Population Apoptotic (%) [9]: 21%
- Population Fragmented Nuclei (%) [9]: 11%
- Population Healthy Nuclei (%) [9]: 80%
- Population Hoechst High Intensity Objects (%) [9]: 2%
- Population Membrane Permeable-Phenotype (%) [9]: 1%
- Population Mitochondria Different-Phenotype (%) [9]: 13%
- Population Mitotic Cells (%) [9]: 78%
- Population Normal (%) [9]: 97%
- Population Pyknosed Nuclei (%) [9]: 7%
- Population Tubulin-Different-Phenotype (%) [9]: 12%
- Total Cell Count [9]: 930
- Population Apoptotic (%) [10]: 34%
- Population Fragmented Nuclei (%) [10]: 13%
- Population Healthy Nuclei (%) [10]: 81%
- Population Mitochondria Different-Phenotype (%) [10]: 11%
- Population Mitotic Cells (%) [10]: 65%
- Population Pyknosed Nuclei (%) [10]: 5%
- Population Tubulin-Different-Phenotype (%) [10]: 8%
- Total Cell Count [10]: 751
- Population Apoptotic (%) [11]: 38%
- Population Fragmented Nuclei (%) [11]: 12%
- Population Healthy Nuclei (%) [11]: 75%
- Population Hoechst High Intensity Objects (%) [11]: 4%
- Population Membrane Permeable-Phenotype (%) [11]: 0%
- Population Mitochondria Different-Phenotype (%) [11]: 49%
- Population Mitotic Cells (%) [11]: 61%
- Population Normal (%) [11]: 95%
- Population Pyknosed Nuclei (%) [11]: 11%
- Population Tubulin-Different-Phenotype (%) [11]: 35%
- Total Cell Count [11]: 559
- Population Apoptotic (%) [12]: 53%
- Population Fragmented Nuclei (%) [12]: 14%
- Population Healthy Nuclei (%) [12]: 70%
- Population Hoechst High Intensity Objects (%) [12]: 11%
- Population Mitochondria Different-Phenotype (%) [12]: 50%
- Population Mitotic Cells (%) [12]: 46%
- Population Normal (%) [12]: 88%
- Population Pyknosed Nuclei (%) [12]: 15%
- Population Tubulin-Different-Phenotype (%) [12]: 38%
- Total Cell Count [12]: 394

From ChEMBL document CHEMBL5058577, “EUbOPEN Chemogenomics Library 2 (Multiplex)” (2022)
